The list is not random: actives were taken first. Their share in the collection is about 3.6%.
SR-BI DiI inh = inhibitors of mouse SR-BI mediated HDL lipid uptake | Q61009 | ldlA[mSR-BI] CHO cells, DiI-HDL uptake fluorescence, 3 h | inhibition, % at 12.5 µM | hit rate 0.96% among 320,000;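 active = mean replicate inhibition of at least 70% and a set share of replicates each scoring 70 or more; inconclusive = meets just one of the two criteria; inactive = fails both criteria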
Target sequence (Q61009 whole entry, looked up): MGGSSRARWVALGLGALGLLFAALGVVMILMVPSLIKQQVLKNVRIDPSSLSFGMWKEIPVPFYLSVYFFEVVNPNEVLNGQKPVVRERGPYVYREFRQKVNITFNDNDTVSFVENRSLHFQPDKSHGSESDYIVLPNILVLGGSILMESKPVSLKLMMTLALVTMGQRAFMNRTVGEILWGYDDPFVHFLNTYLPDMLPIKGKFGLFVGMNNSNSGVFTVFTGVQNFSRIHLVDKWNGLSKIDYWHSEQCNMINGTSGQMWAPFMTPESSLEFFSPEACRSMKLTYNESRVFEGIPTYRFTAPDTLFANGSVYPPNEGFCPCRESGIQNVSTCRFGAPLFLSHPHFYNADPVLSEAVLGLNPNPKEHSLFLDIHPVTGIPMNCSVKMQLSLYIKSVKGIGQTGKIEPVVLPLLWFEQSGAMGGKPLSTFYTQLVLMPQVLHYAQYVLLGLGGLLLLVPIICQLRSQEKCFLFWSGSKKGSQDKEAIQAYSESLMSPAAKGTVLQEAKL
Wnt act = activates Wnt/beta-catenin signaling in a reporter cell assay | activator, plate reader | activation, % at 9.35 µM | hit rate 1.2% among 300,000 | AID 743398; in the data active = activation above about 30%, passing the limit was not always enough; inconclusive = no clear call, values can overlap the other calls
SR-BI uptake up = activators of SR-BI mediated HDL lipid uptake; CHO ldlA[mSR-BI] cells, DiI-HDL uptake fluorescence, 3 h; 100 = double the neutral-control signal; activation, % at 12.5 µM; hit rate 0.096% among 320,000; AID 504775;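 active = mean replicate activation of at least 60% and every replicate at or above 60%; inconclusive = mean or all-replicate condition met, but not both; inactive = mean below 60% and not all replicates reaching 60%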
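System: LDL receptor-deficient CHO ldlA cells overexpressing murine SR-BI | Timing: 3 h uptake period with compound, 37 °C | Medium: HEPES-buffered (25 mM, pH 7.4) F12 plus 0.5% BSA | Dosing: Single-point compound dose | Signal: Bottom-read fluorescence, 550/595 nm | Read-out: Retained DiI signal reflecting DiI-HDL uptake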
MITF TRPM1 HTS = activators of MITF-driven TRPM1 promoter activity in SK-MEL-5 cells | activation, % at 12.5 µM | hit rate 0.75% among 300,000 | AID 588334 | SK-MEL-5 TRPM1-promoter luciferase, 24 h; % of positive control, neutral wells = 0;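 active = mean activation of at least 80% with every replicate also reaching 80%; inconclusive = mean reaches 80% but some replicate falls short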
HSF-1 act = increases HSF-1 driven luciferase reporter signal; activation, % at 9 µM; hit rate 1.7% among 300,000; NIH3T3-HGL HSF-1 luciferase reporter, MG132, 8 h; 100% = twice DMSO control signal;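 active = mean replicate activation of at least 50% with a set share of replicates each reaching 50%; inconclusive = only one of those two conditions met; inactive = mean below 50% and too few replicates reaching it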
Hits are given with their value; – = inactive; ? = inconclusive; · = not tested or not shown.

SMILES	SR-BI DiI inh	Wnt act	SR-BI uptake up	MITF TRPM1 HTS	HSF-1 act
CC(C)c1cc(C(=O)N/N=C/c2c[nH]c3ccccc23)n[nH]1	–	–	–	–	–
CCOc1ccccc1-c1cc(NC)ncn1	·	–	·	·	·
O=C(CCCOc1ccc(Cl)cc1Cl)N/N=C/c1cccc([N+](=O)[O-])c1	–	–	330	–	–
O=[N+]([O-])c1ccc(O)c(/C=N/NC(=S)Nc2ccc(Cl)cc2Cl)c1	105	–	–	–	–
C[C@H]1CN([C@@H](C)CO)C(=O)CCCn2nncc2CO[C@H]1CN(C)C(=O)C1CCCCC1	·	–	·	·	·
Cc1ccccc1NC1=C/C(=N\S(=O)(=O)c2ccc(C(=O)O)cc2)c2ccccc2C1=O	–	–	–	–	–
COC(=O)c1c(NC(=O)c2ccc(C)o2)sc2c1CCCCC2	–	52	–	·	60
CCc1nc2c(OCc3cc(Cl)cc(Cl)c3)cccn2c1N(C)C(=O)CC(C)C	·	–	·	·	·
Cn1nccc1C(=O)N/N=C/c1cccnc1	–	–	–	–	–
CC(=O)c1ccccc1NC(=O)COC(=O)c1c(C)nn(-c2ccccc2)c1C	–	42	–	–	·
Oc1oc(-c2ccccc2)nc1C=Nc1ccccc1	–	–	–	–	–
O=c1c(-c2nc3ccccc3s2)cccn1Cc1ccc(Cl)cc1	–	–	–	·	88.5
Cc1ccc(-c2noc(C3CCCCC3)n2)cc1	–	·	–	167	–
CCN(CC)C(=O)C1CCCN(c2ccccc2[N+](=O)[O-])C1 (stereo not given)	79	–	–	–	–
C/C(=N\Nc1ccc([N+](=O)[O-])cc1)c1ccco1	–	·	–	?	55
COc1cccc(C(=O)Nc2nnc(-c3ccccc3)s2)c1	–	36	–	?	–
Cc1ccc(C(=O)OCC(=O)NCC2CCCO2)c(C)c1 (stereo not given)	–	–	–	–	–
O=C(Nc1nc2ccc(F)cc2s1)c1cccs1	–	57	–	–	80
COc1cc(OC)c(-c2nc3ccccc3s2)cc1OC	70.9	–	–	–	–
CC(C)c1ccc(OCc2ccc(C(=O)O)o2)cc1	–	–	–	–	·
COc1ccc(N(CC(=O)NC2CC3CCC2C3)S(=O)(=O)c2ccc(C)cc2)cc1Cl (stereo not given)	·	50.6	·	·	·
CCOC(=O)c1sc(NCc2ccco2)c(-c2nc3ccccc3s2)c1N	87.7	–	–	–	–
CCOC(=O)C1=CCN(S(=O)(=O)c2ccc(Cl)cc2)C1c1cccc(F)c1 (stereo not given)	·	–	·	·	·
O=C(NC1CCN(Cc2ccccc2)CC1)c1cc(S(=O)(=O)N2CCOCC2)ccc1Cl	–	–	–	–	·
NCCCCCc1nnc(SCC(=O)Nc2cccc(Cl)c2)o1	–	·	–	–	–
SMILES	SR-BI DiI inh	Wnt act	SR-BI uptake up	MITF TRPM1 HTS	HSF-1 act
CN(CC1COc2ccccc2O1)C(=O)CSc1ncccn1 (stereo not given)	–	–	–	–	·
C[C@H]1CN([C@@H](C)CO)C(=O)c2cc(C3=CCCC3)cnc2O[C@@H]1CN(C)C(=O)c1ccncc1	·	–	·	·	·
COc1cc(OC)cc(-c2c(Sc3ccccc3)c3cc(-c4ccc(OC)c(F)c4)ccc3n2C)c1	·	–	·	·	·
Cc1ccc(NC(=O)COc2ccccc2C=O)cc1Cl	–	–	–	–	80
O=C(c1ccc(Cl)cc1)C(CN1CCCCC1)c1ccccc1 (stereo not given)	–	–	–	–	107
O=C(/C=C/c1ccccc1Cl)Nc1ccncc1	–	·	–	–	53
O=C(CSc1nnc(-c2cccnc2)o1)Nc1ccccc1F	–	39.6	–	–	–
CCC(=O)Nc1cc(NC(=O)CSc2ncc(-c3ccc(F)cc3)n2Cc2ccco2)ccc1C	–	37.8	–	–	76.8
COc1ccc(N2C(=O)c3ccccc3C2O)cc1 (stereo not given)	–	44	–	–	–
O=C(Nc1nnc(-c2ccc(F)cc2)s1)c1ccco1	–	–	–	106	–
COc1ccc(CNS(=O)(=O)c2cc(CN3C(=O)c4cccnc4C3=O)ccc2OC)cc1	–	–	–	–	61
Cc1ccc(-c2nnc(SCC(C)C)n2C)cc1	–	60.9	·	–	–
Cc1cc(C)cc(C(O)c2ncc(-c3ccccc3C(F)(F)F)[nH]2)c1 (stereo not given)	·	–	·	·	·

High-throughput results deposited in PubChem BioAssay by Broad Institute.
